In brackets after ≈: the same amount, converted by molar mass. Activity calls are given as the source filed them. No cut-off for these calls is given here. Starred links: 1 amine or outer side, 2 acyl side, 3 side chain; linkers in the order of their positions; H or OH if unused. Non-standard residues stand in square brackets, D forms with d. Residues, ends and D or L forms follow the SMILES beside them. X1 = CCCCCCCCCCCCCCCCN([C@@H](CCCCN)C(=O)[*:2])[*:1]; X2 = CCCCCCCCCCCCCCCCN([C@@H](C)C(=O)[*:2])[*:1]
Key:
[1] = tested on: Cell membrane; test: Induction of inner membrane permeability in Escherichia coli K12 assessed as shift in bacterial zeta potential at 80 ug/ml measured after 1 hr; assay type: subcellular; conditions: dose 80.0 µg/ml
[2] = tested on: Escherichia coli; test: Synergistic antibacterial activity against Escherichia coli K12 assessed as potentiation of rifampicin-induced antibacterial activity by measuring fold increase in rifampicin MIC incubated for 20 to 24 hrs by checkerboard broth microdilution assay relative to rifampicin alone; assay type: functional; conditions: time 20-24 hrs
How it was run: (§1)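 Checkerboard broth microdilution. E. coli K12 or A. baumannii clinical isolate grown to mid-log (OD ~0.8) and diluted to ~10^5 CFU/mL in MHB. Two-fold dilutions of rifampicin or vancomycin run across the plate against two-fold PA dilutions down it. Incubated 20–24 h at 37 °C, OD read at 470 nm. FICi calculated from the combination MICs.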

[3] = Self assembly property of the compound assessed as formation of micelles at 1 mg/ml incubated overnight by transmission electron microscopy; assay type: physicochemical
How it was run: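 Samples were dissolved at 2 mM in water, pH 7, and left at room temperature overnight. Applied to copper grids for 5 min, blotted, and negatively stained with NanoVan for 30 s. Imaged by TEM at 120 kV.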

[4] = tested on: Cell membrane; test: Induction of inner membrane permeability in methicillin-resistant Staphylococcus aureus JE2 assessed as shift in bacterial zeta potential at 80 ug/ml measured after 1 hr; assay type: subcellular; conditions: dose 80.0 µg/ml
How it was run: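 Mid-log MRSA JE2 from MHB (OD ~0.8) washed and resuspended in PBS at 5×10^7 CFU/mL, exposed to peptide at 10 × MIC for 1 h, then zeta potential measured at 25 °C; untreated cells as negative control, daptomycin and polymyxin B as reference drugs.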

[5] = tested on: Cell membrane; test: Induction of inner membrane permeability in Escherichia coli K12 at 8 to 16 ug/mL by propidium iodide staining based spectrofluorometry; assay type: subcellular; conditions: dose 8-16 µg/ml
How it was run: (§2)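 E. coli K12 grown in MHB to mid-log, washed twice in PBS, and diluted to 10^6 CFU/mL in 5 mM HEPES + glucose. Cells preincubated with […] at least 15 min at 37 °C. Then treated with agent at 1/8, 1× or 2× MIC, or with PA–vancomycin 1:1. Fluorescence read at ex 535 / em 615 nm. Polymyxin B as positive control; untreated cells as negative control.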

[6] = tested on: Staphylococcus aureus; test: Antibacterial activity against methicillin-resistant Staphylococcus aureus LAC incubated for 20 to 24 hrs by broth microdilution method; assay type: functional; conditions: time 20-24 hrs
How it was run: (§3)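 Broth microdilution in MHB: direct colony suspension at 0.5 McFarland diluted to ~10^5 CFU/mL final; peptide stock 1 mg/mL in water at pH 7, serially diluted. Incubated 20-24 h at 37 °C; MIC taken as the lowest concentration inhibiting growth (OD 600 nm, 1% TTC stain); triplicate; vancomycin and gentamicin as positive controls.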

[7] = Cytotoxicity against HEK293 cells assessed as cell viability up to 64 ug/ml incubated for 24 hrs by XTT assay relative to control; assay type: toxicity, cell-based; conditions: human, up to 64 µg/mL, read-out: Activity
How it was run: (§4)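 HEK-293 cells, passages 3–8, seeded at 5×10^4 per well and preincubated 24 h at 37 °C, 5% CO2. Medium replaced with serially diluted PA, final 8–256 µg/mL, for 24 h, in triplicate. XTT reagent (0.5 mg/mL) added for 4 h at 37 °C, then absorbance read at 600 nm.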

[8] = tested on: Acinetobacter baumannii; test: Synergistic antibacterial activity against Acinetobacter baumannii assessed as potentiation of rifampicin-induced antibacterial activity by measuring fold increase in rifampicin MIC incubated for 20 to 24 hrs by checkerboard broth microdilution assay relative to rifampicin alone; assay type: functional; conditions: time 20-24 hrs; how it was run: as §1
[9] = tested on: Staphylococcus aureus; test: Antibacterial activity against methicillin-resistant Staphylococcus aureus JE2 incubated for 20 to 24 hrs by broth microdilution method; assay type: functional; conditions: time 20-24 hrs; how it was run: as §3
[10] = tested on: Cell membrane; test: Induction of inner membrane permeability in Escherichia coli K12 at 4 ug/mL by propidium iodide staining based spectrofluorometry; assay type: subcellular; conditions: dose 4.0 µg/ml; how it was run: as §2
[11] = tested on: Staphylococcus aureus; test: Antibacterial activity against methicillin resistant Staphylococcus aureus JE2 assessed as fold increase in MIC after 5 days by broth microdilution method relative to MIC before 5 days; assay type: functional; conditions: time 5 day
[12] = Retention time of the compound by RP-HPLC analysis; assay type: physicochemical
How it was run: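 Reverse-phase HPLC, linear gradient 0–100% acetonitrile in water with 0.1% TFA over 20 min; retention time recorded.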

[13] = Self assembly property of the compound assessed as zeta potential at 250 ug/mL at pH 7 measured after 2 hrs; assay type: physicochemical; conditions: pH 7, 2 h, dose 250 µg/ml
How it was run: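 Peptide self-assembled at 1 mg/mL, pH 7, annealed 2 h at 80 °C, and aged overnight. Diluted to 250 µg/mL in water; zeta potential measured at 25 °C.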

[14] = tested on: Escherichia coli; test: Synergistic antibacterial activity against Escherichia coli K12 assessed as fractional inhibitory concentration index incubated for 20 to 24 hrs in presence of rifampicin by checkerboard broth microdilution assay; assay type: functional; conditions: time 20-24 hrs; how it was run: as §1
[15] = tested on: Acinetobacter baumannii; test: Antibacterial activity against Acinetobacter baumannii incubated for 20 to 24 hrs by broth microdilution method; assay type: functional; conditions: time 20-24 hrs
How it was run: (§5)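 Broth microdilution: colonies suspended directly to 1.5×10^8 CFU/mL (0.5 McFarland), then diluted in Mueller–Hinton broth to ~10^5 CFU/mL final. PA stock 1 mg/mL in water, pH 7, serially diluted in MHB. Plates incubated 20–24 h at 37 °C. MIC = lowest concentration inhibiting growth, read as OD600 with optional 1% TTC staining. Triplicate.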

[16] = tested on: HEK293; test: Cytotoxicity against HEK293 cells assessed as reduction in cell viability at 64 to 256 ug/ml incubated for 24 hrs by XTT assay; assay type: toxicity, cell-based; conditions: human, hek293, 24 h, dose 64-256 µg/ml; how it was run: as §4
[17] = Hemolytic activity in human red blood cells assessed as hemolysis at 8 ug/ml incubated for 60 min relative to control; assay type: toxicity, cell-based, Erythrocyte; conditions: at 8 µg/mL, read-out: Activity
How it was run: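 Washed human RBCs at 0.25×10^8 cells/mL final in PBS, mixed with PA (stocks 16–1024 µg/mL, equal volume). Shaken 10 min, then incubated 60 min at 37 °C, 5% CO2. Cells pelleted at 1000 × g; supernatant hemoglobin read at OD405. 5% Triton X-100 taken as 100% hemolysis; water as negative control.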

[18] = tested on: Acinetobacter baumannii; test: Synergistic antibacterial activity against Acinetobacter baumannii assessed as fractional inhibitory concentration index incubated for 20 to 24 hrs in presence of rifampicin by checkerboard broth microdilution assay; assay type: functional; conditions: time 20-24 hrs; how it was run: as §1
[19] = tested on: Staphylococcus aureus; test: Antibacterial activity against methicillin-resistant Staphylococcus aureus 13C incubated for 20 to 24 hrs by broth microdilution method; assay type: functional; conditions: time 20-24 hrs; how it was run: as §3
[20] = tested on: Escherichia coli; test: Antibacterial activity against Escherichia coli K12 incubated for 20 to 24 hrs by broth microdilution method; assay type: functional; conditions: time 20-24 hrs; how it was run: as §5
[21] = tested on: Escherichia coli; test: Synergistic antibacterial activity against Escherichia coli K12 assessed as fractional inhibitory concentration index incubated for 20 to 24 hrs in presence of vancomycin by checkerboard broth microdilution assay; assay type: functional; conditions: time 20-24 hrs; how it was run: as §1
[22] = tested on: Staphylococcus aureus; test: Ratio of MIC for methicillin-resistant Staphylococcus aureus JE2 at pH 5.5 to MIC for methicillin-resistant Staphylococcus aureus JE2 at pH 7.0
[23] = tested on: Staphylococcus aureus; test: Antibacterial activity against methicillin resistant Staphylococcus aureus JE2 assessed as fold increase in MIC after 21 days by broth microdilution method relative to MIC before 21 days; assay type: functional; conditions: time 21 day
[24] = tested on: Staphylococcus aureus; test: Antibacterial activity against methicillin resistant Staphylococcus aureus JE2 assessed as fold increase in MIC after 21 days in presence of vancomycin by broth microdilution method relative to MIC before 21 days; assay type: functional; conditions: time 21 day
[25] = tested on: Cell membrane; test: Induction of inner membrane permeability in Escherichia coli K12 by propidium iodide staining based spectrofluorometry; assay type: subcellular; conditions: dose 4-64 µg/ml; how it was run: as §2
[26] = tested on: Cell membrane; test: Induction of inner membrane permeability in Escherichia coli K12 at FICI in presence of vancomycin by propidium iodide staining based spectrofluorometry; assay type: subcellular; conditions: dose 4.0 µg/ml; how it was run: as §2
[27] = tested on: Acinetobacter baumannii; test: Synergistic antibacterial activity against Acinetobacter baumannii assessed as fractional inhibitory concentration index incubated for 20 to 24 hrs in presence of vancomycin by checkerboard broth microdilution assay; assay type: functional; conditions: time 20-24 hrs; how it was run: as §1
[28] = tested on: Escherichia coli; test: Synergistic antibacterial activity against Escherichia coli K12 assessed as potentiation of vancomycin-induced antibacterial activity by vancomycin MIC incubated for 20 to 24 hrs by checkerboard broth microdilution assay; assay type: functional; conditions: time 20-24 hrs; how it was run: as §1
[29] = tested on: Cell membrane; test: Induction of inner membrane permeability in Escherichia coli K12 at 2 times FICI in presence of vancomycin by propidium iodide staining based spectrofluorometry; assay type: subcellular; conditions: dose 2.0 µg/ml; how it was run: as §2
[30] = tested on: Escherichia coli; test: Ratio of MIC for Escherichia coli K12 at pH 5.5 to MIC for Escherichia coli K12 at pH 7.0
[31] = tested on: Escherichia coli; test: Synergistic antibacterial activity against Escherichia coli K12 assessed as potentiation of vancomycin-induced antibacterial activity by measuring fold increase in vancomycin MIC incubated for 20 to 24 hrs by checkerboard broth microdilution assay relative to vancomycin alone; assay type: functional; conditions: time 20-24 hrs; how it was run: as §1
[32] = tested on: Escherichia coli; test: Synergistic antibacterial activity against Escherichia coli K12 incubated for 20 to 24 hrs in presence of vancomycin by checkerboard broth microdilution assay; assay type: functional; conditions: time 20-24 hrs; how it was run: as §1

Row | Structure (SMILES) | Activity [3] | viability at 24 h [7] [%] | MIC [9] [µg/mL] | Activity [10] | Retention_time [12] [min] | Activity [13] [mV] | MIC [15] [µg/mL] | Activity [16] | hemolysis at 1 h, 8 ug/ml [17] [%] | MIC [19] [µg/mL] | MIC [20] [µg/mL] | also measured
1 | CCCCCCCCCCCCCCCCN[C@@H](C)C(=O)N[C@@H](C)C(=O)N[C@@H](C)C(=O)N[C@@H](CCCCN)C(=O)N[C@@H](CCCNC(=N)N)C(=O)N[C@@H](CCCCN)C(=O)N[C@@H](CCCNC(=N)N)C(=O)O (H-[X2]AAKRKR-OH) | Active | 100 | 8 (≈ 7.81 µM) | inactive | 14.3 | 10.8 | 4 (≈ 3.9 µM) | Non-Toxic | 33.3 | 8 (≈ 7.81 µM) | 8 (≈ 7.81 µM) | Activity [1]: Active; fold change (FC) [2]: 8; Activity [4]: Active; Activity [5]: Active; MIC [6]: 8 µg/mL (≈ 7.81 µM); fold change (FC) [8]: 2; fold change (FC) [11]: 2; fractional inhibitory concentration index (FICI) [14]: 0.62; fractional inhibitory concentration index (FICI) [18]: 0.75
2 | CCCCCCCCCCCCCCCCN[C@@H](CCCCN)C(=O)N[C@@H](Cc1c[nH]cn1)C(=O)N[C@@H](CCCCN)C(=O)N[C@@H](Cc1c[nH]cn1)C(=O)N[C@@H](CCCCN)C(=O)O (H-[X1]HKHK-OH) | Active | 100 | 64 (≈ 71 µM) | Active | 13.4 | 15.8 | 64 (≈ 71 µM) | Non-Toxic | 28.2 | 32 (≈ 35.5 µM) | 32 (≈ 35.5 µM) | fractional inhibitory concentration index (FICI) [21]: 0.15; Ratio [22]: > 1; fold change (FC) [23]: 8; fold change (FC) [24]: 8; Activity [25]: Dose-Dependent Effect; Activity [26]: Active; fractional inhibitory concentration index (FICI) [27]: 1; MIC [28]: 4 µg/mL; Activity [29]: Active; Ratio [30]: > 1; fold change (FC) [31]: 32; MIC [32]: 4 µg/mL

From ChEMBL document CHEMBL5365541, “Designing peptide amphiphiles as novel antibacterials and antibiotic adjuvants against gram-negative bacteria” (Bioorg Med Chem, 2023)
